Test results taken from ChEMBL document CHEMBL1125103, “Structure-activity relationships for metal-labeled blood flow tracers: comparison of keto aldehyde bis(thiosemicarbazonato)copper(II) derivatives” (J Med Chem, 1990).

How the values were obtained:
[1] = species: Rattus norvegicus; experiment: Blood levels of tracer copper in rats 1 min after injection into the femoral vein; format: functional, organism-based
Summary of the method: (§1)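 Copper-67 bis(thiosemicarbazone) complex, 0.2 mL (1–3 μCi) in 5–10% ethanol, injected with a 27-gauge needle into the exposed femoral vein of ether-anesthetized Sprague-Dawley rats (generally 175–225 g). Dose was set by weighing the syringe. Rats were killed by decapitation; organs were excised, blotted and weighed, and counted for 67Cu by gamma counting against a diluted standard dose. Values are percent injected dose per organ, with blood volume taken as 7% of body mass. Generally four rats per time point; mean ± SD.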

[2] = species: Rattus norvegicus; experiment: (§2) Blood levels of tracer copper in rats 5 min after injection into the femoral vein; format: functional, organism-based; summary of the method: as §1
[3] = species: Rattus norvegicus; experiment: Kidney levels of tracer copper in rats 1 min after injection into the femoral vein; format: functional, organism-based; summary of the method: as §1
[4] = species: Rattus norvegicus; experiment: Liver levels of tracer copper in rats 5 min after injection into the femoral vein; format: functional, organism-based; summary of the method: as §1
[5] = species: Rattus norvegicus; experiment: Liver levels of tracer copper in rats 1 min after injection into the femoral vein; format: functional, organism-based; summary of the method: as §1
[6] = species: Rattus norvegicus; experiment: Brain levels of tracer copper in rats 1 min after injection into the femoral vein; format: functional, organism-based; summary of the method: as §1
[7] = species: Rattus norvegicus; experiment: Blood levels of tracer copper in rats 2 hr after injection into the femoral vein; format: functional, organism-based; summary of the method: as §1
[8] = species: Rattus norvegicus; experiment: Pulmonary levels of tracer copper in rats 2 hr after injection into the femoral vein; format: functional, organism-based; summary of the method: as §1
[9] = species: Rattus norvegicus; experiment: Liver levels of tracer copper in rats 2 hr after injection into the femoral vein; format: functional, organism-based; summary of the method: as §1
[10] = species: Rattus norvegicus; experiment: Pulmonary levels of tracer copper in rats 5 min after injection into the femoral vein; format: functional, organism-based; summary of the method: as §1
[11] = species: Rattus norvegicus; experiment: Brain levels of tracer copper in rats 5 min after injection into the femoral vein; format: functional, organism-based; summary of the method: as §1
[12] = species: Rattus norvegicus; experiment: Kidney levels of tracer copper in rats 2 hr after injection into the femoral vein; format: functional, organism-based; summary of the method: as §1
[13] = species: Rattus norvegicus; experiment: as §2; format: functional, organism-based; summary of the method: as §1; remark: listed apart in the source
[14] = species: Rattus norvegicus; experiment: Pulmonary levels of tracer copper in rats 1 min after injection into the femoral vein; format: functional, organism-based; summary of the method: as §1
[15] = species: Rattus norvegicus; experiment: Myocardial levels of tracer copper in rats 2 hr after injection into the femoral vein; format: functional, organism-based; conditions: Myocardium; summary of the method: as §1
[16] = species: Rattus norvegicus; experiment: Myocardial levels of tracer copper in rats 5 min after injection into the femoral vein; format: functional, organism-based; conditions: Myocardium; summary of the method: as §1
[17] = species: Rattus norvegicus; experiment: Brain levels of tracer copper in rats 2 hr after injection into the femoral vein; format: functional, organism-based; summary of the method: as §1
[18] = species: Rattus norvegicus; experiment: Myocardial levels of tracer copper in rats 1 min after injection into the femoral vein; format: functional, organism-based; conditions: Myocardium; summary of the method: as §1
[19] = species: Rattus norvegicus; experiment: Kidney levels of tracer copper in rats 5 min after injection into the femoral vein; format: functional, organism-based; summary of the method: as §1
[20] = Partition coefficient (logP); format: physicochemical; conditions: octanol/water
Summary of the method: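 1-Octanol (1 mL) and isotonic Tris buffer pH 7.0 (1 mL) vortexed with 1–5 μL of the 67Cu-labeled aqueous complex, then centrifuged at >1200g for 5 min. Both phases were gamma counted in a window on the 185 keV peak. P = counts per g octanol / counts per g water. The octanol phase was re-extracted; the value is from the second and third extractions, mean of six measurements.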

| Substance | Injected dose [1] [%] | Injected dose [2] [%] | Injected dose [3] [%] | Injected dose [4] [%] | Injected dose [5] [%] | Injected dose [6] [%] | Injected dose [7] [%] | Injected dose [8] [%] | Injected dose [9] [%] | Injected dose [10] [%] | Injected dose [11] [%] | Injected dose [12] [%] | Injected dose [13] [%] | Injected dose [14] [%] | Injected dose [15] [%] | Injected dose [16] [%] | Injected dose [17] [%] | Injected dose [18] [%] | Injected dose [19] [%] | logP [20] |
| --- | --- | --- | --- | --- | --- | --- | --- | --- | --- | --- | --- | --- | --- | --- | --- | --- | --- | --- | --- | --- |
| Propyl glyoxal bis(thiosemicarbazone)(67Cu-n-PrTS) [listing 1 of 2 here] | 15.2 | 8.9 | 2.8 | 13.7 | 11.5 | 1.45 | 8.5 | 5.2 | 17.3 | 9.6 | 1.27 | 3.6 | 8.9 | 13.1 | 3.5 | 3 | 1.79 | 3.9 | 2.8 |  |
| Propyl glyoxal bis(thiosemicarbazone)(67Cu-n-PrTS) [listing 2 of 2 here] |  |  |  |  |  |  |  |  |  |  |  |  |  |  |  |  |  |  |  | 1.78 |
